Vif inh: HIV Vif inhibition | HEK293T cells, Vif self-association by quenched fluorescence, imaging, 24 h | inhibition, % at 7.49 µM | actives 0.35% (n = 340,000) | AID 602346; in the data active means inhibition above about 50%, passing the limit was not always enough; inconclusive means no clear call, values can overlap the other calls; inactive means below about 31%
NR2E3 ag-1: agonists of human nuclear receptor NR2E3; GST-NR2E3/biotin-RetCOR TR-FRET, 1536-well; actives 0.12% (n = 320,000); inhibition of corepressor binding, % at 4.78 µM; Q9Y5X4; AID 2300;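 active means percent inhibition above the cutoff of mean plus 3 SD of all tested compounds, set per screening campaign, cut at about 20% in these data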
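System: GST-tagged NR2E3 plus biotinylated RetCOR corepressor; Buffer or medium: pH 7.5 Tris-based buffer; Probe or stimulus: RetCOR corepressor, biotinylated, 7 nM; Doses: compound at 4.8 µM, single dose; Schedule: 5 h incubation at 4 °C; Technique: time-resolved FRET; Evaluation: percent inhibition of TR-FRET ratio; Replication: one well per compound, singlicate testing.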
MT1-MMP act inh: inhibitors of human MT1-MMP activation; HT1080 RFP-PRO-GFP cells, GFP/RFP ratio fluorescence, overnight; percent of plate control window, DMSO zero; GFP/RFP ratio change, % at 20 µM; actives 0.061% (n = 360,000); P50281;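 active means GFP/RFP ratio change of at least 30% with cell ATP level not reduced by more than half and red fluorescence within 50% of control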
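Assay system: HT1080 RFP-PRO-GFP cells. Benchmarks: DMSO vehicle wells and RFP-L50D-GFP reporter cell wells. Times: overnight cell settling, then overnight compound exposure, 37 °C, 5% CO2. Compound: 20 µM single dose, 1% DMSO. Read-out basis: GFP/RFP fluorescence ratio.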
NR2E3 ag-2: activates human NR2E3 receptor; actives 0.35% (n = 360,000); AID 602229; CHO-S Gal4-NCOR/VP16-NR2E3 two-hybrid, luciferase; inhibition of corepressor binding, % at 3.98 µM; Q9Y5X4;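 active means inhibition above the mean of all tested compounds plus 3 SD, cut at about 70% in these data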;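 further: higher means lower luciferase signal from less NR2E3 corepressor binding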
HCV core dimer: blocks dimerization of HCV core protein. actives 0.33% (n = 300,000). TR-FRET GST/Flag-core106 dimerization, 1536-well. inhibition, % at 5 µM. AID 1899;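 active means inhibition above the mean of all tested compounds plus 3 SD, set per screening campaign, cut at about 45% in these data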
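Test system: GST/Flag-tagged HCV core106 proteins; Medium: KF-containing HEPES buffer, pH 7.45, DTT, CHAPS, BSA; Times: compound-protein-antibody incubation 4 h at 22.5 °C; Detection: TR-FRET 671 and 617 nm emission; Benchmarks: wells lacking GST-core106 and wells with excess unlabelled core106.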
DAGLB inhibitor: diacylglycerol lipase beta (human) inhibition | HEK293T DAGLB membrane lysate, EnzChek fluorogenic substrate | inhibition, % at 5.17 µM | actives 0.059% (n = 340,000) | AID 504411; in the data active means inhibition above about 34%
Target sequence (Q8NCG7 whole entry, looked up): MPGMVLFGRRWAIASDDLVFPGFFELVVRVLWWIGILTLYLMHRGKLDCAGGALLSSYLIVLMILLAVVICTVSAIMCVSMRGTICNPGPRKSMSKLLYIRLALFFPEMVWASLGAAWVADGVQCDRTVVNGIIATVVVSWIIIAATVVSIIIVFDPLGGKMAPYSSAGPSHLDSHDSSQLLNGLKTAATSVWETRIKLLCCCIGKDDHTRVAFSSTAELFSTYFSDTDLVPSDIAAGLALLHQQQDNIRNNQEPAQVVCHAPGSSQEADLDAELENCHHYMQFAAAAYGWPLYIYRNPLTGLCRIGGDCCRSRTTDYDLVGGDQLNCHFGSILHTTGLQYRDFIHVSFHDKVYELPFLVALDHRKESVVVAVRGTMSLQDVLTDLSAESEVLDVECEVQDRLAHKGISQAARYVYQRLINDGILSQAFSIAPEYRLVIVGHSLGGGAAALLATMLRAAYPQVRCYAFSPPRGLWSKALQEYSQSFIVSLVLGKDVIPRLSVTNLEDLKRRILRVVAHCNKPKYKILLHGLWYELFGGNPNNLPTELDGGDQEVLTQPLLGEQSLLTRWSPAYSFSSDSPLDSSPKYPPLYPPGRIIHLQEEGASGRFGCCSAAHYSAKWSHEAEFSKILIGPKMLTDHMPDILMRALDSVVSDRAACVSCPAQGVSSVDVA
Each line names hits and unclear results; the compound was inactive in the other large screens. An excerpt weighted towards active compounds, which were near 1.1% of everything screened.

CN1CCc2c(sc(NC(=O)c3cc(Cl)sc3Cl)c2C(N)=O)C1	Vif inh 161.1 (no result: DAGLB inhibitor)
Cc1cc2oc3ccc(NCCCn4ccnc4)cc3c(=O)c2cc1C	Vif inh 153.6
CCOC(=O)c1sc(NC(=S)NC(=O)C2CCCC2)cc1C	HCV core dimer 46
COc1cc(C(=O)NCCc2cn3ccc(C)cc3n2)cc(OC)c1OC	Vif inh 96.4
Cc1cc(C)c(S(=O)(=O)N2CCN(S(=O)(=O)N3CCOCC3)CC2)c(C)c1	Vif inh 68
Cc1cc(C)nc(Nc2ccc(C(=O)O)cc2)n1	Vif inh 58.5
CC(C)CN(C(=O)COC(=O)CNC(=O)c1ccccc1)c1c(N)n(Cc2ccccc2)c(=O)[nH]c1=O	none
CC(C)C[C@H]1COc2cccc(N3CCC[C@H]3CO)c2S(=O)(=O)N1	none (no result: Vif inh, NR2E3 ag-1, HCV core dimer, DAGLB inhibitor)
Cc1cc(NC(=O)c2ccc(N3CCCC3)c([N+](=O)[O-])c2)no1	HCV core dimer 48.5
Cn1c(CCN2CCN(c3ccccn3)CC2)nc2cc(NS(=O)(=O)c3ccc(Cl)cc3)ccc21	none
COc1ccc(-c2coc3c(C(=O)Nc4cccc(C(C)=O)c4)cccc23)c(C)c1	Vif inh 150 (no result: NR2E3 ag-1, HCV core dimer, DAGLB inhibitor)
O=c1/c(=C/c2ccc(O)c([N+](=O)[O-])c2)sc2nc3ccccc3n12	none (no result: NR2E3 ag-1, HCV core dimer, DAGLB inhibitor)
COC(=O)C1=C(C)N(Cc2ccco2)C(=O)/C1=C\c1ccc([N+](=O)[O-])cc1	none
CC(C)CCNC(=O)CCc1nnc(COc2ccccc2)o1	Vif inh 86 (no result: NR2E3 ag-1, HCV core dimer)
Cc1cc(C(=O)Nc2c(F)c(F)c(F)c(F)c2F)n(-c2ccccc2)n1	Vif inh 72.9
NC(=O)COC(=O)c1cccc(S(=O)(=O)N2CCN(c3ccccc3)CC2)c1	none
C/C(=N\N(c1ccccc1)c1ccccc1)c1ccco1	none
O=C(Cc1ccc(Cl)cc1)Nc1ncc([N+](=O)[O-])s1	none (no result: NR2E3 ag-1, HCV core dimer)
CCOC(=O)/C=c1\s/c(=C\c2sccc2C)c(=O)n1CC(=O)NCc1ccc(C)cc1	none (no result: Vif inh, MT1-MMP act inh, NR2E3 ag-2, DAGLB inhibitor)
COc1ccccc1Nc1ncc(-c2cccs2)s1	HCV core dimer 49.8
O=C(O)COc1cccc(/C=C2/SC(=S)N(Cc3ccccc3)C2=O)c1	HCV core dimer 55.5
CC(C)CN(C(=O)COC(=O)Cc1ccc(Cl)cc1)c1c(N)n(Cc2ccccc2)c(=O)[nH]c1=O	none
CCCn1c(=O)c(C(=O)Nc2ncccc2O)c(O)c2ccccc21	Vif inh 58.1 (no result: NR2E3 ag-1, HCV core dimer)
Cc1ccc(-c2nc(CS(=O)(=O)CC(=O)N3CCc4ccccc4C3)c(C)o2)cc1	none
CNc1cncc(-c2ccc(OC)cc2)n1	none (no result: NR2E3 ag-1, HCV core dimer, DAGLB inhibitor)
CC(=O)Nc1ccc(S(=O)(=O)Nc2cccc3cccnc23)cc1	none
Cc1cc(N2CCN(c3ccccc3)CC2)n2ncnc2n1	none
COc1cccc(-c2cc(C(F)(F)F)nc(-n3cc(C)cn3)n2)c1	Vif inh 88.8
C=CCNC(=S)NNC(=O)c1ccc([N+](=O)[O-])cc1	none
COc1cccc(C(=O)NCCCNC(=O)c2cccnc2)c1	Vif inh 86.9
COc1cc(C(=O)NCCc2cn3ccccc3n2)cc(OC)c1OC	none
CCOC(=O)c1cnc(-n2nc(C)cc2C)nc1Nc1ccc(OC)cc1	none

Compound activity (PubChem BioAssay)
